{"data": "Assay results pooled from the literature", "note": "Protocols differ between the studies behind these lines."}
{"SMILES": "N#C[C@@]12C[C@@H]1[C@@H](n1cnc3c(N[C@@H](C4CCC4)C4CC4)nc(I)nc31)[C@H](O)[C@@H]2O", "system": "male Wistar rat, plasma", "setting": "oral, 3 mg/kg", "half-life": "4.3 h"}
{"SMILES": "CC(=Nc1ccc(N=Cc2cnccn2)cc1)N(C)C", "system": "male Sprague-Dawley rat, plasma", "setting": "oral, 200 mg/kg", "half-life": "7.79 h"}
{"SMILES": "O=c1cc(-c2ccc(O)c(O)c2)oc2cc(O)cc(O)c12", "system": "male Sprague-Dawley rat, plasma", "setting": "oral, 30 mg/kg", "half-life": "2.2 h"}
{"SMILES": "Nc1ccc(/C=C/C(=O)NCc2cc3cc(-c4ccc(C(=O)N5CCC(F)(F)CC5)cc4)cc(-c4ccc(F)cc4)c3o2)cn1", "system": "rat, plasma", "setting": "oral, 3 mg/kg", "half-life": "4.59 h"}
{"SMILES": "CC1(CN)CCN(c2cnc3c(Sc4ccncc4Cl)n[nH]c3n2)CC1", "system": "male Sprague-Dawley rat, plasma", "setting": "intravenous, 2 mg/kg", "half-life": "0.935 h"}
{"SMILES": "C/C(=N\\c1ccc(O)cc1)c1cc2ccccc2n1C", "system": "male Sprague-Dawley rat, plasma", "setting": "intravenous, 5 mg/kg, single dose", "half-life": "~4.5 h"}
{"SMILES": "O=C(C=Cc1ccccc1)Nc1cc(-c2ccnc(N3CCC(O)CC3)c2)ccn1", "system": "female Sprague-Dawley rat, plasma", "setting": "oral, 50 mg/kg", "half-life": "0.48 h"}
{"SMILES": "COc1ccc2cc3n(c(=O)c2c1OC)CCc1cc2c(cc1-3)OCO2", "system": "male Sprague-Dawley rat, blood", "setting": "oral, 50 mg/kg", "half-life": "1.57 h"}
{"SMILES": "O=C1CC[C@H](N2Cc3cc(N4CCN(CC5CCN(c6ccc([C@@H]7c8ccc(O)cc8CC[C@@H]7c7ccccc7)cc6)CC5)CC4)ccc3C2=O)C(=O)N1", "system": "female Sprague-Dawley rat, plasma", "setting": "oral, 20 mg/kg, fed", "half-life": "6.38 h"}
